Experimental data as given in ChEMBL document CHEMBL4373733, “Reinvestigating the synthesis and efficacy of small benzimidazole derivatives as presequence protease enhancers” (Eur J Med Chem, 2019).
Active and inactive are the calls of the source. No cut-off for these calls is given here.

Tests used:
[1] = target: T1, Presequence protease, mitochondrial (Homo sapiens) (UniProt Q5JRX3); test: Agonist activity at recombinant human N-terminal His6-tagged PreP expressed in Escherichia coli expression system assessed as increase in degradation of substrate V at 0.0001 to 10 uM measured every 30 sec for 10 mins by fluorometry
T1 sequence (whole entry): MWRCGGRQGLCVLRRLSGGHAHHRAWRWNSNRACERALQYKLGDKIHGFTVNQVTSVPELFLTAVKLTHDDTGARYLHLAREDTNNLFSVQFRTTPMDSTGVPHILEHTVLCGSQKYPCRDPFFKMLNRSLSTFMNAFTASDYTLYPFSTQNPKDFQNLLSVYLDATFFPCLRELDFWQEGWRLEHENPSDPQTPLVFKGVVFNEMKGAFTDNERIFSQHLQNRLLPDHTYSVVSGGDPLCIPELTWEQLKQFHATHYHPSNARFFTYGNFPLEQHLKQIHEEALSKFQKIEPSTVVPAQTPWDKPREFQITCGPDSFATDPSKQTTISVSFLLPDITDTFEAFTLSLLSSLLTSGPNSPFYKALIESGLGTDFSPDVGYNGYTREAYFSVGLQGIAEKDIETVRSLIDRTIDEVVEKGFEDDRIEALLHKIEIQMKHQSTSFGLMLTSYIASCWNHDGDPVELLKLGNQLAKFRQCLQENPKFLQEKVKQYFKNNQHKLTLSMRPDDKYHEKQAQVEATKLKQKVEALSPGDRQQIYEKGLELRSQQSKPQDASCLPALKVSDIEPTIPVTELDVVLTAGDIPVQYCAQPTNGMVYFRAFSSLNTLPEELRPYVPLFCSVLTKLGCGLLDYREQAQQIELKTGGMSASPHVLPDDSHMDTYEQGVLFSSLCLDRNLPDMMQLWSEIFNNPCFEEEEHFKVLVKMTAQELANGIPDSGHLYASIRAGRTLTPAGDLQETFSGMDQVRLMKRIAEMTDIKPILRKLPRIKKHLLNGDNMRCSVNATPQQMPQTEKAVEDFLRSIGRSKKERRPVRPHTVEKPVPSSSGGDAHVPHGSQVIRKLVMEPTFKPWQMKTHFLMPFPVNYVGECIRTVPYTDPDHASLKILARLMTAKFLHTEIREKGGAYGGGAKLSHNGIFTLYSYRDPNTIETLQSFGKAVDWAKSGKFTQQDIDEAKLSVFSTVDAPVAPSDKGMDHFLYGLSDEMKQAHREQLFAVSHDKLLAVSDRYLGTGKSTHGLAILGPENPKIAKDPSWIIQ
Summary of the method: (§1)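 hPreP expressed in E. coli at 25 °C (300μM IPTG, 16 h), purified by Ni-NTA, Source Q and Superdex 200, stored at −80 °C. Reaction: 0.1 μg (or 1 μg) hPreP in 20 mM HEPES pH 8.0, 10 mM MgCl₂, with substrate V (0.1 or 1.4 μg), 200 or 250 μl, room temperature (24–26 °C) or 37 °C. Fluorescence ex 320/em 405 nm. Degradation rate averaged over four independent experiments, mean ± SD.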

[2] = substrate: Nc1ccc([N+](=O)[O-])cc1/N=C/c1cc(Br)ccc1O; test: (§2) Agonist activity at recombinant human N-terminal His6-tagged PreP expressed in Escherichia coli expression system assessed as increase in degradation of substrate V by measuring catalytic rate at 0.01 uM measured every 30 sec for 10 mins by fluorometry (reference value: 1.4 +/- 0.1 /min); summary of the method: as §1
[3] = substrate: O=[N+]([O-])c1ccc2nc(-c3cc(Br)ccc3O)n(Cc3cc(Br)ccc3O)c2c1; test: as §2; summary of the method: as §1
[4] = substrate: Nc1ccc([N+](=O)[O-])cc1/N=C/c1cc(Br)ccc1O; test: (§3) Agonist activity at recombinant human N-terminal His6-tagged PreP expressed in Escherichia coli expression system assessed as increase in degradation of substrate V by measuring catalytic rate at 0.1 uM measured every 30 sec for 10 mins by fluorometry (reference value: 1.4 +/- 0.1 /min); summary of the method: as §1
[5] = substrate: O=[N+]([O-])c1ccc2nc(-c3cc(Br)ccc3O)n(Cc3cc(Br)ccc3O)c2c1; test: as §3; summary of the method: as §1
[6] = substrate: Nc1ccc([N+](=O)[O-])cc1/N=C/c1cc(Br)ccc1O; test: (§4) Agonist activity at recombinant human N-terminal His6-tagged PreP expressed in Escherichia coli expression system assessed as increase in degradation of substrate V by measuring catalytic rate at 1 uM measured every 30 sec for 10 mins by fluorometry (reference value: 1.4 +/- 0.1 /min); summary of the method: as §1
[7] = substrate: O=[N+]([O-])c1ccc2nc(-c3cc(Br)ccc3O)n(Cc3cc(Br)ccc3O)c2c1; test: as §4; summary of the method: as §1
[8] = substrate: O=[N+]([O-])c1ccc2nc(-c3cc(Br)ccc3O)n(Cc3cc(Br)ccc3O)c2c1; test: Agonist activity at recombinant human N-terminal His6-tagged PreP expressed in Escherichia coli expression system assessed as increase in degradation of substrate V by measuring catalytic rate at 10 uM measured every 30 sec for 10 mins by fluorometry (reference value: 1.4 +/- 0.1 /min); summary of the method: as §1
[9] = target: Presequence protease, mitochondrial (Homo sapiens) (UniProt Q5JRX3); test: Agonist activity at recombinant human N-terminal His6-tagged PreP expressed in Escherichia coli expression system assessed as increase in degradation of substrate V by measuring catalytic rate at 10 uM measured every 30 sec for 10 mins by fluorometry (reference value: 1.4 +/- 0.1 /min)

O=[N+]([O-])c1ccc2[nH]c(-c3cc(Br)ccc3O)nc2c1
Activity [1]: inactive

O=[N+]([O-])c1ccc2nc(-c3cc(Br)ccc3O)n(Cc3cc(Br)ccc3O)c2c1
Activity [1]: inactive

Nc1ccc([N+](=O)[O-])cc1/N=C/c1cc(Br)ccc1O
Activity [1]: inactive

B1: Presequence protease, mitochondrial (Homo sapiens), Q5JRX3 (protein)
chain: T1 sequence (whole entry)
kcat [2]: 0.0233 s⁻¹
kcat [3]: 0.0183 s⁻¹
kcat [4]: 0.02 s⁻¹
kcat [5]: 0.02 s⁻¹
kcat [6]: 0.0217 s⁻¹
kcat [7]: 0.0217 s⁻¹
kcat [8]: 0.0233 s⁻¹
kcat [9]: 0.0217 s⁻¹
